In ChEMBL document CHEMBL1125896, “2-(oxadiazolyl)- and 2-(thiazolyl)imidazo[1,2-a]pyrimidines as agonists and inverse agonists at benzodiazepine receptors” (J Med Chem, 1991):

How the values were obtained:
[1] = biological target: GABA-A receptor; anion channel; experiment: Binding affinity towards benzodiazepine receptor by the displacement of [3H]flunitrazepam from rat brain preparations.
Rattus norvegicus [2] = experiment: Minimum effective dose on oral administration; assay type: functional; conditions: read-out: MED
Outline: (§1)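 Food-motivated conflict test in trained Lister rats: five alternating 4-min FI30 unpunished and five 3-min FR5 punished components. Dosing po 30 min before testing, first at 50 mg/kg in four rats, then at decreasing doses (20, 10, 5, 2, 1 mg/kg) if active. MED is the dose giving a significant rise in punished responding (Mann-Whitney U).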

Mus musculus [3] = species: Mus musculus; experiment: Sedative/muscle relaxant effects in male CD-1 mice was assessed with a Ugo Basile rotating drum and the dose causing 50% decrease in time (ED50) was evaluated; assay type: functional
Outline: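 Rotating drum of 3 cm diameter at 16 rev/min; time on drum recorded 1 h after dosing. Mean for groups of 10 mice expressed as percentage of control group mean.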

Mus musculus [4] = species: Mus musculus; experiment: Dose of leptazol-inducing tonic seizures in CD-1 mice was determined and represented as ED50; assay type: functional
Rattus norvegicus [5] = experiment: Compound was tested for conflict antagonism of chlordiazepoxide (CDZP) at 10 mg/kg orally.; assay type: functional; conditions: po, read-out: MED
Outline: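 Food-motivated conflict test in trained Lister rats: test compound given po with 10 mg/kg po chlordiazepoxide. Effect compared with chlordiazepoxide alone in the same rats in separate assays. Schedule of five alternating 4-min FI30 unpunished and five 3-min FR5 punished components.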

Rattus norvegicus [6] = experiment: Compound was tested for the minimum effective dose (MED) on oral administration; value ranges from 10-50 mg/Kg; assay type: functional; conditions: read-out: MED; outline: as §1
Mus musculus [7] = species: Mus musculus; experiment: The dose of leptazol-inducing tonic seizures in CD-1 mice was determined and represented as ED50.; assay type: functional
Rattus norvegicus [8] = experiment: Compound was tested for the minimum effective dose (MED) on oral administration; value ranges from 1-2 mg/Kg; assay type: functional; conditions: read-out: MED; outline: as §1
Rattus norvegicus [9] = experiment: Compound was tested for the minimum effective dose (MED) on oral administration; value ranges from 2-5 mg/Kg; assay type: functional; conditions: read-out: MED; outline: as §1
Mus musculus [10] = species: Mus musculus; experiment: Sedative/muscle relaxant effects in male CD-1 mice was assessed with a Ugo Basile rotating drum and the dose causing 50% decrease in time (ED50) was calculated.; assay type: functional
Outline: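 Male CD-1 mice, groups of 10, were placed on a rotating drum (3 cm diameter, 16 rev/min) 1 h after dosing and their time on the drum was recorded. The group mean was expressed as a percentage of the control group mean. The dose giving a 50% decrease came from best-fit lines through at least three dose-effect points, with 95% confidence limits by Litchfield and Wilcoxon.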

Mus musculus [11] = experiment: Intraperitoneal dose of leptazol-inducing tonic seizures in CD-1 mice was determined and represented as ED50; assay type: functional; conditions: ip

| SMILES | IC50 [1] | minimal effective dose (Rattus norvegicus [2]) | other results |
| --- | --- | --- | --- |
| COc1nc2nc(-c3nnc(C)o3)cn2c2c1CCCC2 | 3200 nM | > 50 mg/kg |  |
| CCc1c(SC)nc2nc(-c3noc(C)n3)cn2c1C | 160 nM | 2 mg/kg |  |
| CCCc1c(OC)nc2nc(-c3noc(C)n3)cn2c1C | 1600 nM | 5 mg/kg | ED50 (Mus musculus [3]): 16.5 mg/kg; ED50 (Mus musculus [4]): 13 mg/kg |
| C/C=C/c1c(OC)nc2nc(-c3nnc(C)o3)cn2c1C | > 10000 nM | > 50 mg/kg |  |
| CCc1c(OC)nc2nc(-c3nc(C)c(C)s3)cn2c1C | 2500 nM | > 50 mg/kg | minimal effective dose (Rattus norvegicus [5]): > 50 mg/kg |
| CCc1nnc(-c2cn3c(C)c(CC)c(OC)nc3n2)o1 | > 10000 nM | 50 mg/kg |  |
| CCc1c(OC)nc2nc(-c3nnc(C(F)(F)F)o3)cn2c1C | > 10000 nM |  | minimal effective dose (Rattus norvegicus [6]): 10 mg/kg |
| CCc1c(OC)nc2nc(-c3noc(C)n3)c(Br)n2c1C | 10000 nM | 10 mg/kg |  |
| CCc1c(OC)nc2nc(-c3noc(C(F)(F)F)n3)cn2c1C |  |  | ED50 (Mus musculus [3]): > 200 mg/kg; ED50 (Mus musculus [7]): 70 mg/kg; minimal effective dose (Rattus norvegicus [8]): 1 mg/kg |
| CCc1c(OC)nc2nc(-c3nnco3)cn2c1C | 10000 nM | > 50 mg/kg |  |
| C=CCc1c(OC)nc2nc(-c3nnc(C)o3)cn2c1C | 2500 nM | 10 mg/kg |  |
| CCc1c(OC)nc2nc(-c3nccs3)cn2c1C | 200 nM |  | minimal effective dose (Rattus norvegicus [5]): 10 mg/kg |
| CCCc1nnc(-c2cn3c(C)c(CC)c(OC)nc3n2)o1 | > 10000 nM | 50 mg/kg |  |
| C=CCc1c(OC)nc2nc(-c3noc(C)n3)cn2c1C | 560 nM | 10 mg/kg |  |
| CCc1c(SC)nc2nc(-c3nc(C)cs3)cn2c1C | 80 nM | > 50 mg/kg | minimal effective dose (Rattus norvegicus [5]): 50 mg/kg |
| CCc1c(OC)nc2nc(-c3cnco3)cn2c1C | 2500 nM | > 50 mg/kg |  |
| CCc1c(OC)nc2nc(-c3nnc(C)s3)cn2c1C | > 10000 nM |  | minimal effective dose (Rattus norvegicus [9]): 2 mg/kg |
| CNC1=Nc2ccc(Cl)cc2C(c2ccccc2)=[N+]([O-])C1 [CHLORDIAZEPOXIDE] |  | 2 mg/kg | ED50 (Mus musculus [7]): 1.9 mg/kg; ED50 (Mus musculus [10]): 6.8 mg/kg |

| SMILES | IC50 [1] | minimal effective dose (Rattus norvegicus [2]) | other results |
| --- | --- | --- | --- |
| CCc1c(OC)nc2nc(-c3nnc(-c4ccccc4)o3)cn2c1C | > 10000 nM | > 50 mg/kg |  |
| CCc1c(OC)nc2nc(-c3nc(C)no3)cn2c1C | 630 nM | 5 mg/kg | ED50 (Mus musculus [3]): > 100 mg/kg; ED50 (Mus musculus [4]): 14 mg/kg |
| CCc1c(OC)nc2nc(-c3nc(C)cs3)cn2c1C | 112 nM | > 50 mg/kg | ED50 (Mus musculus [11]): 1.7 mg/kg; minimal effective dose (Rattus norvegicus [5]): 10 mg/kg |
| CCOC(=O)c1csc(-c2cn3c(C)c(CC)c(OC)nc3n2)n1 | 2800 nM | > 50 mg/kg |  |
| COc1nc2nc(-c3noc(C)n3)cn2c2c1CCCC2 [TANIPLON] | 560 nM | 5 mg/kg | ED50 (Mus musculus [3]): > 100 mg/kg; ED50 (Mus musculus [4]): 55 mg/kg |
| CCc1c(SC)nc2nc(-c3nnc(C)o3)cn2c1C | 320 nM | 5 mg/kg |  |
| CCCc1c(OC)nc2nc(-c3nnc(C)o3)cn2c1C | 7900 nM | 10 mg/kg |  |
| CCc1csc(-c2cn3c(C)c(CC)c(OC)nc3n2)n1 | 220 nM | 50 mg/kg | minimal effective dose (Rattus norvegicus [5]): 50 mg/kg |
| CCc1c(OC)nc2nc(-c3noc(C)n3)c(Cl)n2c1C | 10000 nM | 10 mg/kg |  |
| C=CCc1c(OC)nc2nc(-c3nc(C)cs3)cn2c1C | 100 nM | > 50 mg/kg | minimal effective dose (Rattus norvegicus [5]): > 50 mg/kg |
| CCc1c(OC)nc2nc(-c3n[nH]c(C)n3)cn2c1C | > 10000 nM | > 50 mg/kg |  |
| CCc1c(OC)nc2nc(-c3noc(C)n3)cn2c1C [FASIPLON] | 500 nM |  | ED50 (Mus musculus [3]): 17 mg/kg; ED50 (Mus musculus [4]): 7.4 mg/kg; minimal effective dose (Rattus norvegicus [9]): 2 mg/kg |
| CCc1c(OC)nc2nc(-c3cc(C)[nH]n3)cn2c1C | 5000 nM | > 50 mg/kg |  |
| CCc1c(OC)nc2nc(-c3nc(C(F)(F)F)cs3)cn2c1C | 2000 nM | > 50 mg/kg | minimal effective dose (Rattus norvegicus [5]): > 50 mg/kg |
| COc1nc2nc(-c3nc(C)cs3)cn2c2c1CCCC2 | 22 nM | > 50 mg/kg | minimal effective dose (Rattus norvegicus [5]): > 50 mg/kg |
| CCc1c(OC)nc2nc(-c3nnc(C)o3)cn2c1C |  | 2 mg/kg | ED50 (Mus musculus [3]): > 200 mg/kg; ED50 (Mus musculus [4]): 20 mg/kg |
| CCCc1c(OC)nc2nc(-c3nc(C)cs3)cn2c1C | 100 nM | > 50 mg/kg | minimal effective dose (Rattus norvegicus [5]): 50 mg/kg |
| CCc1c(OC)nc2nc(-c3cc(C)no3)cn2c1C | 4500 nM | 50 mg/kg |  |
